Data from article PMC8083113 (Journal of medicinal chemistry, 2021).
Read-outs that look alike come from different tables or passages of the source.

Legend:
[1] = target: T1, STAT3 (Homo sapiens, UniProt P40763); test: Western blot of STAT3 in BxPC-3; type: cell-based; details: for effect on STAT3 expression: BxPC-3, 16 h, XD2–162 up to 5 μM, 1–6 at 0.5 μM
Outline: (§1)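 BxPC-3 cells (500 × 10^3/well) are treated with the test compound (concentrations up to 5 μM) for 16 h. They are lysed at 4 °C by sonication in Tris/NaCl/Triton X-100/SDS buffer, pH 7.4, with protease and phosphatase inhibitors. Protein is measured by BCA, run on 10 or 12% gels and transferred to PVDF. Blots are probed overnight at 4 °C for STAT3/pSTAT3 (1:1000) and GAPDH (1:4000), imaged by near-infrared fluorescence, and quantified by densitometry.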

[2] = Table S4; cited from earlier work
[3] = system: BxPC-3; test: MTT cytotoxicity assay in BxPC-3; type: cell-based
Outline: (§2)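 Cells (3000–6000/well) are seeded and left overnight, then exposed to the test compound or DMSO vehicle for 3 days. MTT (3 mg/ml) is added for 3 h at 37 °C, and the formazan is dissolved in DMSO and read at 570 nm. IC50 comes from dose-response curves from three independent experiments, reported as mean ± SD.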

[4] = system: pSTAT3; test: Western blot of pSTAT3 in BxPC-3; type: cell-based; details: BxPC-3, 16 h treatment
Outline: as §1

[5] = target: GSPT1 (Homo sapiens, UniProt P15170); test: Western blot of GSPT1 in BxPC-3; type: cell-based
Sequence of GSPT1 (Q96SW2 whole entry partner): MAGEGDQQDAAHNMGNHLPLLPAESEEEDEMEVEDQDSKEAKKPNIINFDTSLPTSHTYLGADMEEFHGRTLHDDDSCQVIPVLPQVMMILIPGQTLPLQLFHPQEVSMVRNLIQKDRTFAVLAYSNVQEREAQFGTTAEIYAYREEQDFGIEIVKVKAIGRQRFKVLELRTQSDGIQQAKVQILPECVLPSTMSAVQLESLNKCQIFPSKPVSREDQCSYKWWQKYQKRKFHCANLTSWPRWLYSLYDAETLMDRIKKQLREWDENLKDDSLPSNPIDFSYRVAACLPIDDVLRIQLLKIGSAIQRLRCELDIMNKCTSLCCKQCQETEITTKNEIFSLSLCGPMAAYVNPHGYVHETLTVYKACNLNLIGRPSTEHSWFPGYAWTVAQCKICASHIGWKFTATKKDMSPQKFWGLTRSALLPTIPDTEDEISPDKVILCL
Sequence of GSPT1 (Q16531 whole entry partner): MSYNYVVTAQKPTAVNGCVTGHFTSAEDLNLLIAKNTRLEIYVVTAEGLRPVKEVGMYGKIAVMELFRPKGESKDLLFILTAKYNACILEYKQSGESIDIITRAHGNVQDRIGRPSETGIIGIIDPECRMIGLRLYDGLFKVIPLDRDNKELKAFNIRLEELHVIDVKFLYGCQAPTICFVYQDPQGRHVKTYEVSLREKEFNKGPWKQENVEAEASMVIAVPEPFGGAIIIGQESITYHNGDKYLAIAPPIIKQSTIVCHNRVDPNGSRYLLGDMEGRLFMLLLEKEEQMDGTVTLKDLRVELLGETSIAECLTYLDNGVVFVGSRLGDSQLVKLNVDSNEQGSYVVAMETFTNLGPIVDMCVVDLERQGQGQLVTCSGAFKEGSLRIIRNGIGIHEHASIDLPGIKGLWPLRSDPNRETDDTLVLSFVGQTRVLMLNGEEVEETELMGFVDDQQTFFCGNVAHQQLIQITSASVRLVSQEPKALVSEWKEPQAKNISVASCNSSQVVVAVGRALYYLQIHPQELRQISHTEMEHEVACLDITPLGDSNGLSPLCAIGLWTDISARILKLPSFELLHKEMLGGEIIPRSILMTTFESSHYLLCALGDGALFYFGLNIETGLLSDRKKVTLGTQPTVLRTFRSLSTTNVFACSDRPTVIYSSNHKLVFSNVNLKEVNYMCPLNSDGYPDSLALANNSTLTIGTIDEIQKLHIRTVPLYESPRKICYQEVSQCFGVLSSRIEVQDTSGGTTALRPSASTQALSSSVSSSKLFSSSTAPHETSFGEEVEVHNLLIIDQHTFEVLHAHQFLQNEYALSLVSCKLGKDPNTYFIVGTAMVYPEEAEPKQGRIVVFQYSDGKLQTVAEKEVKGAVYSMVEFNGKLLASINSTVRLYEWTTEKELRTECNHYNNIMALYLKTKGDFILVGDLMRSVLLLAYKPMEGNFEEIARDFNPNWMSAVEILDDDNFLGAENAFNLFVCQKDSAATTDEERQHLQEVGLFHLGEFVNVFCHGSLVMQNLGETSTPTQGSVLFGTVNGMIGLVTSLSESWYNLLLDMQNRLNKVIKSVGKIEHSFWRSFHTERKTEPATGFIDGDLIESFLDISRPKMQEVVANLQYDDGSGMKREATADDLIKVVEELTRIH
Sequence of GSPT1 (P15170 whole entry): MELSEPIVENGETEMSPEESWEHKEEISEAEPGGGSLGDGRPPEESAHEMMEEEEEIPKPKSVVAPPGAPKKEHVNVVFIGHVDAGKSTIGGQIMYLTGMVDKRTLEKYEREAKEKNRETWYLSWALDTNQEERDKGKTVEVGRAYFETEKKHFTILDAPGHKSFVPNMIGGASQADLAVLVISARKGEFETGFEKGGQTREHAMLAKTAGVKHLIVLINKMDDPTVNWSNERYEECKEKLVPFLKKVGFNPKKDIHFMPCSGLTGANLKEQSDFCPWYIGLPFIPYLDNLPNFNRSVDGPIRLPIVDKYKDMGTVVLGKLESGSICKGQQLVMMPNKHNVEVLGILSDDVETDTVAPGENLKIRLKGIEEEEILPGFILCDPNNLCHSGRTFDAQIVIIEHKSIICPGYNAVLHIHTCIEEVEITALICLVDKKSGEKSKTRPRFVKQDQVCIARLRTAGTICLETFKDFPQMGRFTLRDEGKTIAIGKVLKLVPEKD
Outline: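 BxPC-3 cells (500 × 10^3/well) are exposed to the test compound for 16 h and lysed by sonication at 4 °C in Tris/NaCl/Triton/SDS buffer, pH 7.4, with protease and phosphatase inhibitors. After BCA quantitation, SDS-PAGE and PVDF transfer, membranes are probed overnight at 4 °C with anti-GSPT (1:1000) and GAPDH (1:4000). Detection uses near-infrared secondaries, with densitometric quantification.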

[6] = target: ZFP91 (Homo sapiens, UniProt Q96JP5+Q96SW2); test: Western blot of ZFP91 in BxPC-3; type: cell-based
Sequence of ZFP91 (Q96JP5 whole entry): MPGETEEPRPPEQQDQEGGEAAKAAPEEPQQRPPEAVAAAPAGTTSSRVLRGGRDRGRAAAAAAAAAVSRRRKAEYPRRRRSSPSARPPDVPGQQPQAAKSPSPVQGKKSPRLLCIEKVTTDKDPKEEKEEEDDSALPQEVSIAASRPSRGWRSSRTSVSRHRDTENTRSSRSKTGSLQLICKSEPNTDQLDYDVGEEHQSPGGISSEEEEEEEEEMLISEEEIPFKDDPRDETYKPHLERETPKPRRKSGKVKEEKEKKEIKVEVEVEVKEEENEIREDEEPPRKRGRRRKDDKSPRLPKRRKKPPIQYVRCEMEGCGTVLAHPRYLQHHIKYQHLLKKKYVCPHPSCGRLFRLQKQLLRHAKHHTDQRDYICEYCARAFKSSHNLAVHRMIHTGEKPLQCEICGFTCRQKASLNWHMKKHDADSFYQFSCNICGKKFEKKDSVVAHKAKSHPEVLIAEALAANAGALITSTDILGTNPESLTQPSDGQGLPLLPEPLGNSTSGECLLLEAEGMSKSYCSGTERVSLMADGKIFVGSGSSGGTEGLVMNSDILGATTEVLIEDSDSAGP
Sequence of ZFP91 (Q96SW2 whole entry): as the sequence (Q96SW2 whole entry partner) above
Sequence of ZFP91 (Q16531 whole entry partner): as the sequence (Q16531 whole entry partner) above

[7] = system: BxPC-3; test: Colony formation assay in BxPC-3; type: cell-based; details: BxPC-3, 7–10 days
[8] = target: T1, STAT3; test: Western blot of STAT3 in OVCAR-3; type: cell-based; details: OVCAR-3, negative control incapable of binding CRBN
Outline: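 OVCAR-3 cells are seeded at 500 × 10^3/well and treated with the test compound at several concentrations and times (read-out at 12 h). Lysis is by sonication at 4 °C in Tris/NaCl/Triton X-100/SDS buffer, pH 7.4, with protease and phosphatase inhibitors. After BCA quantitation, SDS-PAGE and PVDF transfer, blots are probed for STAT3 (1:1000) and GAPDH (1:4000) and imaged by near-infrared fluorescence.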

[9] = MTT assay; type: cell-based; details: Table S4
[10] = system: tumor; details: within two weeks; cited from earlier work
[11] = target: T1, STAT3; details: leukemia and lymphoma cell lines; cited from earlier work
[12] = system: MIA PaCa-2; test: MTT cytotoxicity assay in MIA PaCa-2; type: cell-based; details: read-out: IC50 (μM) MIA PaCa-2, 3 days, mean ± SD
Outline: as §2

[13] = Homo sapiens, BXPC-3, 72 h, read-out: IC50 (μM) BxPC-3, MTT assay, 3 days, mean ± SD
[14] = read-out: IC50 (μM) BxPC-3, MTT assay, 3 days, mean ± SD

T1 sequence (P40763 whole entry): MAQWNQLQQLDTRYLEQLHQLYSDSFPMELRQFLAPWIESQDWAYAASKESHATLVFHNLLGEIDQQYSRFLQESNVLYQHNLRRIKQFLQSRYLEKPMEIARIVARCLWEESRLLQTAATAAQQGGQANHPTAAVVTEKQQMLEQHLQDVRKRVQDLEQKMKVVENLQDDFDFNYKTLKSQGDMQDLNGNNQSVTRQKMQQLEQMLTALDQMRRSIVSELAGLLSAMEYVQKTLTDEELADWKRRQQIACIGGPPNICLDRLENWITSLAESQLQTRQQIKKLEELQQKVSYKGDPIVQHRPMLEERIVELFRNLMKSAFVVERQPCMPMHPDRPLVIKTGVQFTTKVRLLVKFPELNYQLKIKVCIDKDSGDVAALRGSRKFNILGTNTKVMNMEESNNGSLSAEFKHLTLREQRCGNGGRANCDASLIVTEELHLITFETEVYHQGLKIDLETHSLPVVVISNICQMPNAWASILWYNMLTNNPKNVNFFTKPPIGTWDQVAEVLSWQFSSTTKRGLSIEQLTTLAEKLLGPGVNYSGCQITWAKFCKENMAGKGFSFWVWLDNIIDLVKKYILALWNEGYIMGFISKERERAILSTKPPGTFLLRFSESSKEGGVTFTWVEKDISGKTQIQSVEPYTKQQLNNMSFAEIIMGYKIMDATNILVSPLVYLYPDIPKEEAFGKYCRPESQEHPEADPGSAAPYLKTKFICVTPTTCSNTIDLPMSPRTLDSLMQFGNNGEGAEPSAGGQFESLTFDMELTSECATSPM

Q: For O=C(NCCN1CCCCC1)c1cc2c(o1)C(=O)c1ccccc1C2=O [1–6, reference compound], which “effect on STAT3 expression” value [1] is on record?
A: The value was “did not have any effect”.

Q: And the “greater cytotoxicity than napabucasin” value [2]?
A: Its value is > 10 fold.

Q: With O=C1CCC(N2C(=O)c3cccc(NCCCC4CCN(CCNC(=O)c5cc6c(o5)C(=O)c5ccccc5C6=O)CC4)c3C2=O)C(=O)N1 (stereo not shown) [3–6c, N-(2-(4-(3-((2-(2,6-dioxopiperidin-3-yl)-1,3-dioxoisoindolin-4-yl)amino)propyl)piperidin-1-yl)ethyl)-4,9-dioxo-4,9-dihydronaphtho[2,3-b]furan-2-carboxamide] as the compound, how does the IC50 [3, 13] read?
A: Its IC50 is < 1 µM.

Q: Which IC50 [3, 13] does the source give for O=C1CCC(N2C(=O)c3cccc(NCCCCCC4CCN(CCNC(=O)c5cc6c(o5)C(=O)c5ccccc5C6=O)CC4)c3C2=O)C(=O)N1 (stereo not shown) [3–6d, N-(2-(4-(5-((2-(2,6-dioxopiperidin-3-yl)-1,3-dioxoisoindolin-4-yl)amino)pentyl)piperidin-1-yl)ethyl)-4,9-dioxo-4,9-dihydronaphtho[2,3-b]furan-2-carboxamide] here?
A: Its IC50 is < 1 µM.

Q: What about the “concentration at which a decrease in pSTAT3 level was achieved” value [4] of the same compound?
A: The value was 1 μM.

Q: And the GSPT1 protein level [5]?
A: The GSPT1 protein level was “did not degrade”.

Q: What about the “ZFP91 expression at the earlier time point” value ([6]; BxPC-3, 4 h) of the same compound?
A: Its value is “no effect”.

Q: What about the “inhibition of colony formation” value [7] of the same compound?
A: The value was “greater inhibitory activity than napabucasin”.

Q: And the “concentration at which a decrease in STAT3 protein expression was observed” value ([1]; BxPC-3, 16 h treatment)?
A: Its value is 5 µM.

Q: For O=C1CCC(N2C(=O)c3cccc(OCCCCNC(=O)c4cc5c(o4)C(=O)c4ccccc4C5=O)c3C2=O)C(=O)N1 (stereo not shown) [5–5a, N-(4-((2-(2,6-dioxopiperidin-3-yl)-1,3-dioxoisoindolin-4-yl)oxy)butyl)-4,9-dioxo-4,9-dihydronaphtho[2,3-b]furan-2-carboxamide], which “fold more potent than 5–5b” value ([3]; cytotoxicity IC50) is on record?
A: Its value is ~2 fold.

Q: For O=C(NCCOCCOCCNc1cccc2c1C(=O)N(C1CCCNC1=O)C2=O)c1cc2c(o1)C(=O)c1ccccc1C2=O (stereo not shown) [10–5, N-(2-(2-(2-((1,3-dioxo-2-(2-oxopiperidin-3-yl)isoindolin-4-yl)amino)ethoxy)ethoxy)ethyl)-4,9-dioxo-4,9-dihydronaphtho[2,3-b]furan-2-carboxamide], which “activity on STAT3 expression compared with XD97” value [8] is on record?
A: The value was “comparable activity to XD97”.

Q: What does the source list for CN1C(=O)CCC(N2C(=O)c3cccc(NCCCCCC4CCN(CCNC(=O)c5cc6c(o5)C(=O)c5ccccc5C6=O)CC4)c3C2=O)C1=O (stereo not shown) [11–7, N-(2-(4-(5-((2-(1-methyl-2,6-dioxopiperidin-3-yl)-1,3-dioxoisoindolin-4-yl)amino)pentyl)piperidin-1-yl)ethyl)-4,9-dioxo-4,9-dihydronaphtho[2,3-b]furan-2-carboxamide]?
A: concentration at which a decrease in pSTAT3 level was achieved [4]: 5 μM; effect on STAT3 expression [1]: did not have any effect

Q: With CC(=O)c1cc2c(o1)C(=O)c1ccccc1C2=O [NP, 2-acetylbenzo[f][1]benzofuran-4,9-dione, reference compound] as the compound, how does the GSPT1 protein level [5] read?
A: Its GSPT1 protein level is “not affected”.

Q: And the ZFP91 protein level ([6]; BxPC-3, 16 h, up to 3 μM)?
A: The ZFP91 protein level was “no effect”.

Q: Which “no cytotoxicity in the MTT assay up to” value [9] does the source give for Nc1cccc2c1C(=O)N(C1CCC(=O)NC1=O)C2=O (stereo not shown) [Pomalidomide] here?
A: Its value is > 30 µM.

Q: What does the source list for NC(=O)CC[C@H](NC(=O)[C@@H]1CC[C@@H]2CCN(C(=O)CCCCCC#Cc3cccc4c3CN(C3CCC(=O)NC3=O)C4=O)C[C@H](NC(=O)c3cc4cc(C(F)(F)P(=O)(O)O)ccc4[nH]3)C(=O)N21)C(=O)NC(c1ccccc1)c1ccccc1 (stereo partly shown) [SD-36]?
A: tumor response [10]: complete tumor regression; DC50 values for STAT3 degradation (in words) [11]: nanomolar

Q: What does the source list for “N-(2-(2-(2-((2-(2,6-dioxopiperidin-3-yl)-1,3-dioxoisoindolin-5-yl)amino)ethoxy)ethoxy)ethyl)-4,9-dioxo-4,9-dihydronaphtho[2,3-b]furan-2-carboxamide [6–6c]”?
A: IC50 [3, 14]: 23.8 ± 3.9 µM; IC50 [12]: 10.5 ± 3 µM

Q: Which IC50 [3, 14] does the source give for “N-(5-(2-(2,6-dioxopiperidin-3-yl)-1-oxoisoindolin-4-yl)pentyl)-4,9-dioxo-4,9-dihydronaphtho[2,3-b]furan-2-carboxamide [8–1]” here?
A: Its IC50 is 13.8 ± 7.7 µM.

Q: What about the IC50 [12] of the same compound?
A: The IC50 was 6.4 ± 3.4 µM.
